According to ChEMBL document CHEMBL1152570, “Discovery of a series of acrylic acids and their derivatives as chemical leads for selective EP3 receptor antagonists” (Bioorg Med Chem, 2009):

Columns and labels:
[1] = biological target: T1, Prostaglandin E2 receptor EP3 subtype (Mus musculus, UniProt P30557); assay: Antagonist activity at mouse EP3alpha receptor expressed in CHo cells assessed as inhibition of PGE2-stimulated intracellular calcium concentration; assay type: functional, cell-based
T1 sequence (P30557 whole entry): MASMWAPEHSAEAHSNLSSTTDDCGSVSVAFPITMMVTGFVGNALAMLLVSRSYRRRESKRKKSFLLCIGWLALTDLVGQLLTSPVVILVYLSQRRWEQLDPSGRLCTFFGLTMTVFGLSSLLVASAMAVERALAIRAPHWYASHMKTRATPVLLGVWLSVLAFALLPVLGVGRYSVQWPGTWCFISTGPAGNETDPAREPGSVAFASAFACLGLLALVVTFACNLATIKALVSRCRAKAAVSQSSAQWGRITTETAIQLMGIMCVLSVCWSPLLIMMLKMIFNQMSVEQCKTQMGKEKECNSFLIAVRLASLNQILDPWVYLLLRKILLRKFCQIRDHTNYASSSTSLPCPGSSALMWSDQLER
How it was run: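 CHO cells expressing mEP3α were plated at 1×10^4 cells/well and grown 2 days in 10% FBS/αMEM at 37 °C, 5% CO2. Cells were loaded 1 h with 5 µM Fura-2/AM, 20 µM indomethacin and 2.5 mM probenecid. Assay buffer was HBSS with 0.1% BSA, 2 µM indomethacin, 2.5 mM probenecid and 10 mM HEPES, with 1 h dark equilibration at room temperature. Test compound was added with 10 nM PGE2; fluorescence read at 340/380 nm excitation, 500 nm emission. IC50 from percent inhibition of the PGE2 Ca2+ peak.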

[2] = biological target: T1, Prostaglandin E2 receptor EP3 subtype; assay: Displacement of [3H]PGE2 from mouse EP3 receptor expressed in CHO cells by liquid scintillation counting; assay type: cell-based
How it was run: (§1)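 Mouse EP3α and EP4 CHO membrane binding: 2.5 nM [3H]PGE2 with graded test compound in pH 6.0 KH2PO4-KOH buffer (1 mM EDTA, 10 mM MgCl2, 0.1 mM NaCl), 60 min at 25 °C. Bound ligand collected on GF/B filters, washed with cold buffer, counted by liquid scintillation. Excess unlabeled PGE2 gave nonspecific binding. Ki derived from regression IC50, [L] and Kd.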

[3] = biological target: Prostaglandin E2 receptor EP4 subtype (Mus musculus, UniProt P32240); assay: Displacement of [3H]PGE2 from mouse EP4 receptor expressed in CHO cells by liquid scintillation counting; assay type: cell-based; how it was run: as §1
[4] = biological target: T2, Prostaglandin E2 receptor EP1 subtype (Mus musculus, UniProt P35375); assay: Displacement of [3H]PGE2 from mouse EP1 receptor expressed in CHO cells by liquid scintillation counting; assay type: cell-based
T2 sequence (P35375 whole entry): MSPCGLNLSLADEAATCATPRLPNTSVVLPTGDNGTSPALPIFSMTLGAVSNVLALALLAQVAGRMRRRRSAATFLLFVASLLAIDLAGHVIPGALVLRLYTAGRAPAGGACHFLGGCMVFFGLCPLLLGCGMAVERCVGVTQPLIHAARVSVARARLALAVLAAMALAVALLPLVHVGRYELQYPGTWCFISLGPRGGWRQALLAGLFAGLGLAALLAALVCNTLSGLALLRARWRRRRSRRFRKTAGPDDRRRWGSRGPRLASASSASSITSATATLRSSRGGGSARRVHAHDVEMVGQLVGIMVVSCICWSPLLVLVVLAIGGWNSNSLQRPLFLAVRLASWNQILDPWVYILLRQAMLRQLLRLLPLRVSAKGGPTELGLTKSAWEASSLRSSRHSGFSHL
How it was run: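 Membranes from CHO cells stably expressing mEP1, incubated with 2.5 nM [3H]PGE2 and varied test compound concentrations. Buffer: 10 mM KH2PO4-KOH, 1 mM EDTA, 10 mM MgCl2, 0.1 mM NaCl, pH 6.0. Run at 25 °C for 20 min. Filtered on GF/B and washed ice-cold before scintillation counting. Nonspecific binding measured with excess cold PGE2. IC50 from regression; Ki via the Cheng–Prusoff form.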

[5] = biological target: Prostaglandin E2 receptor EP2 subtype (Mus musculus, UniProt Q62053); assay: Displacement of [3H]PGE2 from mouse EP2 receptor expressed in CHO cells by liquid scintillation counting; assay type: cell-based
How it was run: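 Membranes from CHO cells stably expressing the receptor, incubated with 2.5 nM [3H]PGE2 plus test compound over a concentration range. Buffer: 10 mM KH2PO4-KOH, 1 mM EDTA, 10 mM MgCl2, 0.1 mM NaCl, pH 6.0. Run at 25 °C for 60 min. Stopped by GF/B filtration with ice-cold buffer wash, then scintillation counted. Excess unlabeled PGE2 defined nonspecific binding. IC50 taken from the regression curve; Ki = IC50/(1+[L]/Kd).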

Liver microsomes [6] = assay: Metabolic stability in human liver microsomes; assay type: ADME, Microsome
How it was run: (§2)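 Human or rat liver microsomes incubated with compound for 15 min at 37 °C; result expressed as percent of intact compound remaining.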

[7] = Cmax in rat at 10 mg/kg, po; assay type: ADME, organism-based; design: dose 10 mg/kg, route oral; details: in vivo
How it was run: (§3)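 Rats dosed orally at 10 mg/kg; compound given as the sodium salt where specified.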

[8] = Volume of distribution at steady state in rat at 10 mg/kg, iv and 10 mg/kg, po; assay type: ADME, organism-based; details: in vivo, read-out: Vdss
How it was run: (§4)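 Rats dosed at 10 mg/kg iv and 10 mg/kg po, compound given as the sodium salt.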

[9] = AUC (0 to 4 hrs) in rat at 10 mg/kg, po; assay type: ADME, organism-based; design: time < 4 hr, dose 10 mg/kg, route oral; details: plasma; how it was run: as §3
[10] = Half life in rat at 10 mg/kg, iv and 10 mg/kg, po; assay type: ADME, organism-based; details: in vivo; how it was run: as §4
[11] = Oral bioavailability in rat at 10 mg/kg; assay type: ADME, organism-based; details: in vivo; how it was run: as §3
Liver microsomes [12] = assay: Metabolic stability in rat liver microsomes; assay type: ADME, Microsome; how it was run: as §2
[13] = Total clearance in rat at 10 mg/kg, iv and 10 mg/kg, po; assay type: ADME, organism-based; details: in vivo; how it was run: as §4
Cytochrome P450 2C19 = Cytochrome P450 2C19 (Homo sapiens, UniProt P33261); assay: Inhibition of CYP2C19; assay type: ADME
Cytochrome P450 1A2 = biological target: T3, Cytochrome P450 1A2 (Homo sapiens, UniProt P05177); assay: Inhibition of CYP1A2; assay type: ADME
T3 sequence (P05177 whole entry): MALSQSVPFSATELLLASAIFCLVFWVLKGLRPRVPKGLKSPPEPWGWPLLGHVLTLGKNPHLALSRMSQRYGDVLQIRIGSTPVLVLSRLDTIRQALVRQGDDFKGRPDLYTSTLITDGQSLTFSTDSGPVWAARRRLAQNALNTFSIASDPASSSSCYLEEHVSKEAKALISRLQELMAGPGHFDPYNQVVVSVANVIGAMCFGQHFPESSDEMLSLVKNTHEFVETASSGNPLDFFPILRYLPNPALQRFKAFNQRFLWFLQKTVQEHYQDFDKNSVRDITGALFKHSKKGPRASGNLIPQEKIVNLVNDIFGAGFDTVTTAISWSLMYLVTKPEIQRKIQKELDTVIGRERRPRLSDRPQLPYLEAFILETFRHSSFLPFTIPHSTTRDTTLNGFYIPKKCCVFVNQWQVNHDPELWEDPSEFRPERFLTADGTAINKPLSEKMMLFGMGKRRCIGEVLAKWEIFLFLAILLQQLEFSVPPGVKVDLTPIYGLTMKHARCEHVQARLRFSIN

Cytochrome P450 2D6 = Cytochrome P450 2D6 (Homo sapiens, UniProt P10635); assay: Inhibition of CYP2D6; assay type: ADME
Cytochrome P450 3A4 = Cytochrome P450 3A4 (Homo sapiens, UniProt P08684); assay: Inhibition of CYP3A4; assay type: ADME
Cytochrome P450 2C9 = Cytochrome P450 2C9 (Homo sapiens, UniProt P11712); assay: Inhibition of CYP2C9; assay type: ADME
Cytochrome P450 2C9, sequence (P11712 whole entry): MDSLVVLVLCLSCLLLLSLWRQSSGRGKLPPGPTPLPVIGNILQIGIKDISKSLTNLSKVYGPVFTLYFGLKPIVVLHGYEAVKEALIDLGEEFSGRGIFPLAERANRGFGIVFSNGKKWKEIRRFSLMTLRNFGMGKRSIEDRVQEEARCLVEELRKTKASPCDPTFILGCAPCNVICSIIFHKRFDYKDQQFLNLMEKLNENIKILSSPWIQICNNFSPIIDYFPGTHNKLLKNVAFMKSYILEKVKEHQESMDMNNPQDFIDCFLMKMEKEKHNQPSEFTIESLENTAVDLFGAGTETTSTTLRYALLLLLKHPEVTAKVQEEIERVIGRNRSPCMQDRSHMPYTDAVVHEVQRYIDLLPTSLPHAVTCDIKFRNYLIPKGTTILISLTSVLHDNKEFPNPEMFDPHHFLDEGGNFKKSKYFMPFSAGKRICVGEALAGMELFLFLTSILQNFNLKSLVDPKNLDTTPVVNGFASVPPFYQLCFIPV

Prostaglandin E2 receptor EP2 subtype, sequence (Q62053 whole entry): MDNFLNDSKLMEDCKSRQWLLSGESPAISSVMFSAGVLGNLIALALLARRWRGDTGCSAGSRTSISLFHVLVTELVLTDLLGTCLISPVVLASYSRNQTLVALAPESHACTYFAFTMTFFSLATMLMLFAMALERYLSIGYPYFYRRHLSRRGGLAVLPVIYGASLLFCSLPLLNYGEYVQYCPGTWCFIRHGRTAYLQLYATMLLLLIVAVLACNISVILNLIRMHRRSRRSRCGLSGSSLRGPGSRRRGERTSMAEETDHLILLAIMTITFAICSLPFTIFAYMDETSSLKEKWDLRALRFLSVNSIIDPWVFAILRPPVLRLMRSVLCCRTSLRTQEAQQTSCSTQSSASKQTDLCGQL
Cytochrome P450 2C19, sequence (P33261 whole entry): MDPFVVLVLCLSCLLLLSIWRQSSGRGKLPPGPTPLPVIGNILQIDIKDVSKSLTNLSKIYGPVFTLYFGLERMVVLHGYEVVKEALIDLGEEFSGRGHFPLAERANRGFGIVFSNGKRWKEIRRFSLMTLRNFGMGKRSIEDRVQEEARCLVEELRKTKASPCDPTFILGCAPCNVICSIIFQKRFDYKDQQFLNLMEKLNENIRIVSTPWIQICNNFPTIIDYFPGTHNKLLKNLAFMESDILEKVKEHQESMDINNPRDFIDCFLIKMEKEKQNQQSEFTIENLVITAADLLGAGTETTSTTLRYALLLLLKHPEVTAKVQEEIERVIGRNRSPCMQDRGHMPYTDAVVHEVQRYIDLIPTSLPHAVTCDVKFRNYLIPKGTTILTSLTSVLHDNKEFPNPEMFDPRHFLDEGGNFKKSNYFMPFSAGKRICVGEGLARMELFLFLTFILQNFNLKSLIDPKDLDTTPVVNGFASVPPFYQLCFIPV
Cytochrome P450 2D6, sequence (P10635 whole entry): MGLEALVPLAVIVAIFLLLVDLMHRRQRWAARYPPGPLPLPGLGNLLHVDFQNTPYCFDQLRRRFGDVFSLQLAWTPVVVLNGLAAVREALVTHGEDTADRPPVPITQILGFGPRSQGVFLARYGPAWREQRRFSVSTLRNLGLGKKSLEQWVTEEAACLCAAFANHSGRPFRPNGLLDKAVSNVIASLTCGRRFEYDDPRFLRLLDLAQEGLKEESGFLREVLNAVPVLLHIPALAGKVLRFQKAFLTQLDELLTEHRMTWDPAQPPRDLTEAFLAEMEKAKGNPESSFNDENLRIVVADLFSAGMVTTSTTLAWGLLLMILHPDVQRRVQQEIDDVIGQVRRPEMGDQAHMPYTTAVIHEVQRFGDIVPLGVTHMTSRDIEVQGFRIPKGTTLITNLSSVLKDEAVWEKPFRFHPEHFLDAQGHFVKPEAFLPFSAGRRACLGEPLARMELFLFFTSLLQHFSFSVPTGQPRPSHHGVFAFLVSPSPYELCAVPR
Prostaglandin E2 receptor EP4 subtype, sequence (P32240 whole entry): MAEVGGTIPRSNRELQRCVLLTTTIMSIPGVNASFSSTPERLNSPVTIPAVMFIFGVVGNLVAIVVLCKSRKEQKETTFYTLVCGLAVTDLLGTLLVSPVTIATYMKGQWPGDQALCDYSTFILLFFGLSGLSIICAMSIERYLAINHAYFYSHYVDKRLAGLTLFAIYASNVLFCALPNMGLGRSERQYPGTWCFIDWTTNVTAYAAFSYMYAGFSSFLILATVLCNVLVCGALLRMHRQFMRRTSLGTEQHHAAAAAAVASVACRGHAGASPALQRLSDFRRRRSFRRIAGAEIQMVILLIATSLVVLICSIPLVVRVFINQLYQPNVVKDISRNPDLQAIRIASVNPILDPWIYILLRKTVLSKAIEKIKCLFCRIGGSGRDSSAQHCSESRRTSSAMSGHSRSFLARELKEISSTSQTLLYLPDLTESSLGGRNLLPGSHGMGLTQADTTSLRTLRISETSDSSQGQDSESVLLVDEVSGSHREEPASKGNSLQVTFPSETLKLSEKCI
Cytochrome P450 3A4, sequence (P08684 whole entry): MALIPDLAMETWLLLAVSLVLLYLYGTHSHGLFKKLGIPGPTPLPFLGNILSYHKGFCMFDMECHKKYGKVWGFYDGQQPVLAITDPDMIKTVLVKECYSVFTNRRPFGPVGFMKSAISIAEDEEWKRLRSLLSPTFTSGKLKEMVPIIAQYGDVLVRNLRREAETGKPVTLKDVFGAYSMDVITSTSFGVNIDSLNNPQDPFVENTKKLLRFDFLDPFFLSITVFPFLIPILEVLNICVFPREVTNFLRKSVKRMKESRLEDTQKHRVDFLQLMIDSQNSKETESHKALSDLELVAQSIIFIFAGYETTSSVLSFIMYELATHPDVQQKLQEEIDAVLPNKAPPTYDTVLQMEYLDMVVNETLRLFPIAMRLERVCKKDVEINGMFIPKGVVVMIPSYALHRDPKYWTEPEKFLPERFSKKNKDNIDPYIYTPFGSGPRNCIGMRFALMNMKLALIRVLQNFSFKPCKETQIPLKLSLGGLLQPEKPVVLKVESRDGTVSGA

Structure (SMILES) | IC50 [1] [nM] | Ki [2] [nM] | Ki [3] [nM] | Ki [4] [nM] | Ki [5] [nM] | further results
O=C(O)/C=C/c1ccc(COc2ccccc2)cc1OCCc1ccc2ccccc2c1 | 140 | 130 | 2600 | > 10000 | 9200 | –
COc1ccc(/C=C/C(=O)O)c(OCCC2(C)CCc3c(C)c(O)c(C)c(C)c3O2)c1 (configuration not stated) | > 10000 | > 10000 | 920 | > 10000 | 6800 | –
O=C([O-])CCc1ccc(Cn2cccn2)cc1OCCc1ccc2ccccc2c1.[Na+] | – | – | – | – | – | Stability (Liver microsomes [6]): 100%; Cmax [7]: 8320 ng/mL; Vd [8]: 0.538 L/kg; AUC(0-t) at 4 h [9]: 22900 ng·h/mL; half-life [10]: 2.93 h; bioavailability [11]: 53%; Stability (Liver microsomes [12]): 73%; clearance [13]: 2.77 mL/min/kg
Cc1c(C)c2c(c(C)c1O)CCC(C)(CCOc1cc(Cn3ccnc3)ccc1/C=C/C(=O)O)O2 (configuration not stated) | 600 | 63 | > 10000 | > 10000 | > 10000 | –
Cc1c(C)c2c(c(C)c1O)CCC(C)(CCOc1ccccc1/C=C/C(=O)O)O2 (configuration not stated) | 4800 | 530 | 2600 | > 10000 | 1200 | –
O=C(O)/C=C/c1ccc(Cn2ccnc2)cc1OCCc1cc2ccccc2o1 | 330 | 44 | 4300 | > 10000 | > 10000 | –
O=C(O)/C=C/c1ccc(Cc2cccs2)cc1OCCc1ccc2ccccc2c1 | 150 | 150 | 2200 | > 10000 | 2100 | –
Cc1ccc(/C=C/C(=O)O)c(OCCC2(C)CCc3c(C)c(O)c(C)c(C)c3O2)c1 (configuration not stated) | 3100 | 940 | 2200 | > 10000 | 5700 | –
O=C(O)CCCc1ccc(Cn2cccn2)cc1OCCc1ccc2ccccc2c1 | 460 | 39 | 1400 | 4000 | 1800 | –
O=C(O)C#Cc1ccc(Cn2cccn2)cc1OCCc1ccc2ccccc2c1 | 1200 | 99 | 2900 | > 10000 | > 10000 | –
O=C(O)/C=C/c1ccc(Cn2cccn2)cc1OCCc1ccc2ccccc2c1 | 73 | 12 | 670 | 2900 | 3300 | IC50 (Cytochrome P450 2C19): 30000 nM; IC50 (Cytochrome P450 1A2): > 30000 nM; IC50 (Cytochrome P450 2D6): > 30000 nM; IC50 (Cytochrome P450 3A4): > 30000 nM; IC50 (Cytochrome P450 2C9): 12800 nM
O=C(O)COCc1ccc(Cn2cccn2)cc1OCCc1ccc2ccccc2c1 | 540 | 210 | > 10000 | > 10000 | 1300 | –
O=C([O-])/C=C/c1ccc(Cn2cccn2)cc1OCCc1ccc2ccccc2c1.[Na+] | – | – | – | – | – | Stability (Liver microsomes [6]): 100%; Cmax [7]: 943 ng/mL; AUC(0-t) at 4 h [9]: 1360 ng·h/mL; Stability (Liver microsomes [12]): 72%
O=C(O)/C=C/c1ccc(Cn2ccnc2)cc1OCCCOc1ccccc1 | 3000 | 280 | > 10000 | > 10000 | > 10000 | –
O=C(O)/C=C/c1ccc(Cn2ccnc2)cc1OCCc1ccc2ccccc2c1 | 50 | 16 | 2200 | > 10000 | > 10000 | IC50 (Cytochrome P450 2C19): < 1000 nM; IC50 (Cytochrome P450 1A2): < 1000 nM; IC50 (Cytochrome P450 2D6): 4400 nM; IC50 (Cytochrome P450 3A4): < 1000 nM; IC50 (Cytochrome P450 2C9): < 1000 nM
O=C(O)/C=C/c1ccc(Cn2ccnc2)cc1OCCCCOc1ccccc1 | 3500 | 220 | > 10000 | > 10000 | > 10000 | –
O=C(O)/C=C/c1ccc(OCc2ccccc2)cc1OCCc1ccc2ccccc2c1 | 1500 | 850 | > 10000 | > 10000 | 1200 | –
O=C(O)COc1ccc(Cn2cccn2)cc1OCCc1ccc2ccccc2c1 | 2600 | 260 | > 10000 | > 10000 | > 10000 | –
O=C(O)/C=C/c1ccc(Cc2ccccc2)cc1OCCc1ccc2ccccc2c1 | 400 | 130 | 2100 | > 10000 | > 10000 | –
O=C(O)/C=C/c1ccc(CN2CCCC2=O)cc1OCCc1ccc2ccccc2c1 | 580 | 110 | 2300 | 6400 | 5900 | –
O=C(O)CCc1ccc(Cn2cccn2)cc1OCCc1ccc2ccccc2c1 | 22 | 12 | 1100 | 7100 | 2800 | IC50 (Cytochrome P450 2C19): > 30000 nM; IC50 (Cytochrome P450 1A2): > 30000 nM; IC50 (Cytochrome P450 2D6): > 30000 nM; IC50 (Cytochrome P450 3A4): > 30000 nM; IC50 (Cytochrome P450 2C9): 30000 nM
